In ChEMBL document CHEMBL1131478 (J Med Chem, 1998) one finds IC50 and Cmax data, which are given here for 46 compounds.

Molecules are shown by their SMILES.

Data set [1] deals with 72 kDa type IV collagenase (Homo sapiens, UniProt P08253). Kind of data set: Inhibitory activity against human gelatinase A (matrix metalloprotease-2 MMP2).
Data set [2] concerns the target Matrix metalloproteinase-9 (Homo sapiens, UniProt P14780). As to the kind of experiment: Inhibitory activity against human gelatinase B (Matrix metalloprotease-9).
Data set [3] can be described thus: Maximum plasma concentration (Cmax) after p.o. administration of 200 mg/kg in mice. The format is ADME, organism-based. On the set-up: dose 200 mg/kg, route oral. The following applies: mouse, po. The method in brief:
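Single 200 mg/kg oral dose in mice, given in 0.5% methyl cellulose. Blood drawn at various time points. Plasma drug extracted with CH3CN and quantified by reverse-phase C18 HPLC using a CH3CN gradient with 0.1% TFA. Peak plasma level taken as Cmax.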

Matrix metalloproteinase-9, sequence (P14780 whole entry): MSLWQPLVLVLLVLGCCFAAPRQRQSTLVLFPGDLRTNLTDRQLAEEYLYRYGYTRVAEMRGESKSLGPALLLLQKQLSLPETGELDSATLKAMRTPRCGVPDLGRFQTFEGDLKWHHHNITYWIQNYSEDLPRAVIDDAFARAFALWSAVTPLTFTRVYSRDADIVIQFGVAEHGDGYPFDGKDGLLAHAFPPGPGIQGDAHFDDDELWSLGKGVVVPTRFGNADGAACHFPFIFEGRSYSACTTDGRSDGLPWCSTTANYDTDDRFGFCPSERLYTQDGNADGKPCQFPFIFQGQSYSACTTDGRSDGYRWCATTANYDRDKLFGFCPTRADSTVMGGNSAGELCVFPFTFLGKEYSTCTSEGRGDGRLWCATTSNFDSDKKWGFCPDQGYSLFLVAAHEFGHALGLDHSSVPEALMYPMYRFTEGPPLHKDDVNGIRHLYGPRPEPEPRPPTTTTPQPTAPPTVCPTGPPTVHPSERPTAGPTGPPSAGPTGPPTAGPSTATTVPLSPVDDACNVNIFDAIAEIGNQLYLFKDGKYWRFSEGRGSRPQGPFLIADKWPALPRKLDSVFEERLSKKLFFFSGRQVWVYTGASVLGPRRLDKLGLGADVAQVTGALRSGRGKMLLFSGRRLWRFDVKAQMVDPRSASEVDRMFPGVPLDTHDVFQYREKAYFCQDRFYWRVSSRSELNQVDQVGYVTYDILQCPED
72 kDa type IV collagenase, sequence (P08253 whole entry): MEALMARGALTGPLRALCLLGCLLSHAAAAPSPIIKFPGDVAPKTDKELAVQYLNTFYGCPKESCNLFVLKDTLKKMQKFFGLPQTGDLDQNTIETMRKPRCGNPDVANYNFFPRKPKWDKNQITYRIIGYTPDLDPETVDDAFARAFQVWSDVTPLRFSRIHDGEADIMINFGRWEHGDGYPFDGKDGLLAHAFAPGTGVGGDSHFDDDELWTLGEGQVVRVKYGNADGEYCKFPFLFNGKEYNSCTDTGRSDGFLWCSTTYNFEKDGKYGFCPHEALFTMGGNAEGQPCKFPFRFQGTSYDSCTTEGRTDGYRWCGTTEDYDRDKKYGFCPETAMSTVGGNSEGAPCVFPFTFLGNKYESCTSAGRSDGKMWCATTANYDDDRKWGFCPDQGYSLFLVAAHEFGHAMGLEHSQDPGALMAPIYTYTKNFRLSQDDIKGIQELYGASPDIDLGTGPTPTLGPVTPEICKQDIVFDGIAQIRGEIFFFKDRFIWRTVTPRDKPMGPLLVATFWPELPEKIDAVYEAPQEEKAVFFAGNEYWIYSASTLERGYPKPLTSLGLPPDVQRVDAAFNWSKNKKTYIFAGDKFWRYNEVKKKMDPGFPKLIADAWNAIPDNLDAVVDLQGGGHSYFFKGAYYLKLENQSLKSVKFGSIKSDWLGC

For `O=C(O)[C@@H](Cc1c[nH]c2ccccc12)NS(=O)(=O)c1ccccc1`, the figures for the IC50 in data set [1] and in data set [2] were more than 1 µM and 3.4 µM, respectively.
`Cc1ccc(-n2nnc(-c3ccc(S(=O)(=O)N[C@H](Cc4ccccc4)C(=O)O)cc3)n2)cc1`: the IC50 in data set [1] was less than 0.2 µM. In data set [3], this compound showed a Cmax of 1.2 µM.
Regarding `O=C(Nc1ccccc1)c1ccc(S(=O)(=O)N[C@H](Cc2c[nH]c3ccccc23)C(=O)O)cc1`, the concentration for half-maximal inhibition (IC50) in data set [1] is more than 1 µM; in data set [2] it was more than 10 µM.
For `O=C(O)[C@@H](Cc1ccccc1)NS(=O)(=O)c1ccc(-c2nnn(-c3ccccc3)n2)cc1`, the IC50 in data set [1] was 0.11 µM; in data set [2] it was 0.58 µM. In data set [3], this compound came in with a Cmax of 12.1 µM.
For the compound `CC(C)[C@@H](NS(=O)(=O)c1ccc(Oc2ccccc2)cc1)C(=O)O`, the IC50 in data set [1] is more than 1 µM; in data set [2], 1.1 µM. For the same compound, the maximum concentration (Cmax) in data set [3] is 334 µM.
Consider `O=C(Nc1ccccc1)Nc1ccc(S(=O)(=O)N[C@H](Cc2c[nH]c3ccccc23)C(=O)O)cc1`, for which the IC50 in data set [1] was more than 1 µM; in data set [2], more than 10 µM.
With `CSc1ccc(C(=O)Nc2ccc(S(=O)(=O)N[C@@H](C(=O)O)C(C)C)cc2)cc1`, the concentration for half-maximal inhibition (IC50) in data set [1] came to 0.0067 µM. The Cmax in data set [3] turned out to be 8.3 µM.
Turning to `COc1ccc(C#Cc2ccc(S(=O)(=O)N[C@H](Cc3ccccc3)C(=O)O)cc2)cc1`, the 50% inhibitory concentration (IC50) was found to be 1 µM in data set [1] and 7.8 µM in data set [2].
Consider `COc1ccc(-c2ccc(S(=O)(=O)N[C@@H](C(=O)O)C(C)C)s2)cc1`, for which the figures for the IC50 in data set [1] and in data set [2] were 0.066 µM and 0.072 µM, respectively. Moreover, the highest level in data set [3] (Cmax) was 97.5 µM.
As for `O=C(O)[C@@H](Cc1ccccc1)NS(=O)(=O)c1ccc(-c2ccccc2)cc1`, in data set [1], the IC50 amounted to 0.31 µM. For the same compound, in data set [3], the Cmax is 291 µM.
Take `O=C(NO)[C@@H](Cc1ccccc1)NS(=O)(=O)c1ccc(-c2ccccc2)cc1`: the IC50 in data set [1] is 0.017 µM. Also, in data set [3], the Cmax came out at 2.5 µM.
Turning to `O=C(NO)[C@@H](Cc1ccccc1)NS(=O)(=O)c1ccccc1`, the IC50 in data set [2] was 0.73 µM.
`O=C(Nc1ccc(S(=O)(=O)N[C@H](Cc2c[nH]c3ccccc23)C(=O)O)cc1)c1ccccc1` returned an IC50 in data set [1] of less than 0.04 µM.
In the case of `Cc1ccc(C#Cc2ccc(S(=O)(=O)N[C@@H](C(=O)O)C(C)C)s2)cc1`, the IC50 in data set [1] is 0.053 µM; in data set [2] it was 0.014 µM. The same compound returned a Cmax in data set [3] of 284 µM.
Take `CC(C)[C@@H](NS(=O)(=O)c1ccc(NC(=O)c2ccccc2)cc1)C(=O)O`: the IC50 turned out to be 0.05 µM in data set [1] and 2.1 µM in data set [2].
The matching figures for `O=C(NO)[C@@H](Cc1c[nH]c2ccccc12)NS(=O)(=O)c1ccc(-c2ccccc2)cc1`: 0.0013 µM and 0.005 µM.
Consider `COc1ccc(C#Cc2ccc(S(=O)(=O)N[C@H](Cc3ccccc3)C(=O)O)s2)cc1`, for which the figures for the IC50 in data set [1] and in data set [2] were 0.01 µM and 0.024 µM, respectively. In addition, the concentration in data set [3] peaked (Cmax) at 119 µM.
For `O=C(O)[C@H](Cc1ccccc1)NS(=O)(=O)c1ccc(-c2ccccc2)cc1`, in data set [2], inhibition was half-maximal at 0.8 µM (IC50).
Still for that read-out and setting: then `O=C(O)[C@@H](Cc1c[nH]c2ccccc12)NS(=O)(=O)c1ccc(C#Cc2ccc([N+](=O)[O-])cc2)s1`, with 0.023 µM.
In data set [1], `O=C(Nc1ccc(S(=O)(=O)N[C@H](Cc2ccccc2)C(=O)O)cc1)c1ccccc1` showed an IC50 of less than 1 µM.
In the case of `O=C(N[C@H](Cc1ccccc1)C(=O)O)c1ccc(-c2ccccc2)cc1`, the IC50 in data set [1] is more than 1 µM; in data set [2], more than 50 µM.
The matching figures for `O=C(O)[C@@H](Cc1c[nH]c2ccccc12)NS(=O)(=O)c1ccc2oc3ccccc3c2c1`: more than 1 µM and more than 10 µM.
Turning to `COc1ccc(-n2nnc(-c3ccc(S(=O)(=O)N[C@H](Cc4c[nH]c5ccccc45)C(=O)O)cc3)n2)cc1`, in data set [1], the IC50 turned out to be 0.013 µM. In addition, in data set [3], the peak level (Cmax) was 2.1 µM.
For `CC(C)[C@@H](NS(=O)(=O)c1ccc(-c2nnn(-c3ccccc3)n2)cc1)C(=O)O`, the IC50 in data set [1] is 0.13 µM.
For the compound `O=C(O)[C@@H](Cc1c[nH]c2ccccc12)NS(=O)(=O)c1ccc(-c2nnn(-c3ccc(Br)cc3)n2)cc1`, the IC50 in data set [1] stood at 0.0083 µM. In data set [3], the Cmax stood at 2.5 µM.
Take `O=C(NO)C(Cc1ccccc1)NS(=O)(=O)c1ccccc1` (configuration not stated): in data set [2], the IC50 worked out at 1 µM.
`Cc1ccc(C#Cc2ccc(S(=O)(=O)N[C@@H](C(=O)O)C(C)C)cc2)cc1`: the values for the IC50 in data set [1] and in data set [2] were more than 1 µM and 1.2 µM, respectively.
For `O=C(O)[C@@H](Cc1c[nH]c2ccccc12)NS(=O)(=O)c1ccc(C#Cc2ccccc2[N+](=O)[O-])s1`, in that order: more than 1 µM and 1.5 µM.
Turning to `O=C(O)c1ccc(C#Cc2ccc(S(=O)(=O)N[C@H](Cc3c[nH]c4ccccc34)C(=O)O)cc2)cc1`, the IC50 is more than 1 µM in data set [1] and 8.8 µM in data set [2].
For `O=C(c1ccccc1)c1ccc(S(=O)(=O)N[C@H](Cc2c[nH]c3ccccc23)C(=O)O)cc1`, in that order: more than 1 µM and more than 10 µM.
The matching figures for `O=C(O)[C@@H](Cc1c[nH]c2ccccc12)NS(=O)(=O)c1ccc(C#Cc2ccccc2)cc1`: 0.05 µM and 0.24 µM.
Take `Cc1ccc(C#Cc2ccc(S(=O)(=O)N[C@H](Cc3c[nH]c4ccccc34)C(=O)O)cc2)cc1`: the values for the IC50 in data set [1] and in data set [2] were 0.034 µM and 0.016 µM, respectively. For the same compound, the Cmax in data set [3] was found to be 10.8 µM.
Regarding `O=C(O)[C@@H](Cc1ccccc1)NS(=O)(=O)c1ccc(-c2nnn(-c3ccc(C4CCCCC4)cc3)n2)cc1`, it took 0.28 µM to reach half-maximal inhibition in data set [1] (IC50).
Turning to `O=C(O)[C@@H](Cc1c[nH]c2ccccc12)NS(=O)(=O)c1ccc(Cc2ccccc2)cc1`, the values for the IC50 in data set [1] and in data set [2] were more than 1 µM and more than 10 µM, respectively.
`COc1ccc(-c2ccc(S(=O)(=O)N[C@H](Cc3c[nH]c4ccccc34)C(=O)O)cc2)cc1`: the concentration for half-maximal inhibition (IC50) turned out to be 0.0065 µM in data set [1] and 0.081 µM in data set [2]. In data set [3], the concentration peaked (Cmax) at 3.5 µM.
The matching figures for `COc1ccc(-c2ccc(S(=O)(=O)N[C@@H](C(=O)O)C(C)C)cc2)cc1`: less than 0.1 µM, 0.04 µM and 89.9 µM.
For `O=C(O)[C@@H](Cc1c[nH]c2ccccc12)NS(=O)(=O)c1ccc(-c2ccccc2)cc1`, in that order: 0.053 µM, 0.18 µM and 34.3 µM.
Turning to `O=C(N[C@H](Cc1ccccc1)C(=O)NO)c1ccc(-c2ccccc2)cc1`, the IC50 was more than 1 µM in data set [1] and more than 50 µM in data set [2].
For `O=C(O)[C@@H](Cc1c[nH]c2ccccc12)NS(=O)(=O)c1ccc2ccccc2c1`, in that order: more than 1 µM and more than 10 µM.
In the case of `O=C(NO)[C@H](Cc1ccccc1)NS(=O)(=O)c1ccccc1`, the 50% inhibitory concentration (IC50) in data set [2] is more than 1000 µM.
As for `COc1cccc(-c2ccc(S(=O)(=O)N[C@H](Cc3c[nH]c4ccccc34)C(=O)O)cc2)c1`, the results for the IC50 in data set [1] and in data set [2] were 1 µM and 1.1 µM, respectively.
The matching figures for `O=C(O)[C@@H](Cc1c[nH]c2ccccc12)NS(=O)(=O)c1ccc(/N=N/c2ccccc2)cc1`: 0.05 µM and 0.35 µM.
With `CC(C)[C@@H](NS(=O)(=O)c1ccc(Oc2ccccc2)cc1)C(=O)NO`, the IC50 in data set [1] came out at 0.002 µM; in data set [2], 0.00054 µM. Also, the Cmax in data set [3] stood at 5.8 µM.
The compound `Cc1ccc(C(=O)Nc2ccc(S(=O)(=O)N[C@H](Cc3ccccc3)C(=O)O)cc2)cc1` displayed an IC50 in data set [1] of less than 0.04 µM.
Consider `CC(C)[C@@H](NS(=O)(=O)c1ccc(NC(=O)c2ccc([N+](=O)[O-])cc2)cc1)C(=O)O`, for which the IC50 in data set [1] is less than 0.04 µM; in data set [2], 0.27 µM.
For `O=C(O)[C@@H](Cc1c[nH]c2ccccc12)NS(=O)(=O)c1ccc(Oc2ccccc2)cc1`, in that order: 0.05 µM and 0.25 µM.

For orientation: IC50 means the concentration that gives 50% inhibition. A word on the Cmax: it is the peak of the concentration-time curve.
